“Also recorded” adds a separate entry of the source.
Tests used:
DCAF15 = DCAF15 (Homo sapiens, UniProt Q66K64); assay: TR-FRET competition assay: displacement of BodipyFL-E7820 from DCAF15; format: binding; settings: for DCAF15 binding, in words: relative to E7820
RBM39RRM2-biotin = target: T1, RBM39RRM2-biotin (Homo sapiens, UniProt Q14498); assay: TR-FRET titration of BodipyFL-E7820 probe to RBM39RRM2-biotin; format: binding; settings: probe titrated to RBM39RRM2-biotin
T1 sequence (Q14498 245-332): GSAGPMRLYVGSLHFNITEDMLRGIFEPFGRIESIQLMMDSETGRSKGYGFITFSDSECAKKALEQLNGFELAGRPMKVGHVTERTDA
Summary of the method: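 RBM39RRM2 was Avi-tagged and biotinylated in vitro with BirA, then gel-filtered. It was mixed with 2 nM terbium-streptavidin in Tris pH 8.0/NaCl/Pluronic F-68/BSA buffer. Increasing BodipyFL-E7820 probe was added at 2% DMSO, 15 min room temperature. The 520/490 nm ratio without protein was subtracted, and KD came from a one-site specific-binding fit. Three independent replicates.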

compound binding to RBM39 (RBM39RRM2-biotin) | Ki (DCAF15) | Structure (SMILES) | DCAF15 binding, in words (DCAF15)
– | – | N#Cc1cccc(S(=O)(=O)Nc2cccc3c(C#N)c[nH]c23)c1 [desmethyl-E7820] | significant loss of DCAF15 binding
only observed for DDB1ΔB-DCAF15biotin | – | Cc1cc(C)n2c1C=C1C=CC(CCC(=O)NCCCCCCOc3ccc(S(=O)(=O)Nc4ccc(C)c5c(C#N)c[nH]c45)cc3C#N)=[N+]1[B-]2(F)F [BodipyFL-E7820, N-(6-(2-cyano-4-(N-(3-cyano-4-methyl-1H-indol-7-yl)sulfamoyl)phenoxy)hexyl)-3-(5,5-difluoro-7,9-dimethyl-5H-5λ^4,6λ^4-dipyrrolo[1,2-c:2',1'-f][1,3,2]diazaborinin-3-yl)propanamide] | –
– | > 50 µM | NS(=O)(=O)c1ccc(S(=O)(=O)Nc2cccc3c(Cl)c[nH]c23)cc1 [indisulam] | significant loss of DCAF15 binding; also recorded: significant loss in affinity for DCAF15

From PMC6917914 (Nature chemical biology, 2019)
